The entries come from a sample that favours hits as a whole.
IDH1 mut inh – IDH1 R132H (human) inhibition | hit rate 0.18% among 70,000 | O75874 | IDH1 R132H reductase, diaphorase/resazurin fluorescence, 60 min | inhibition, % at 10 µM; in the data active means inhibition above about 34%; inconclusive means no clear call, values can overlap the other calls; inactive means below about 11%;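 further: 0% = DMSO and 100% = no enzyme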
T cruzi growth-1 – blocks T. cruzi growth in NIH3T3 culture | hit rate 5.9% among 77,000 | T. cruzi beta-gal in NIH3T3, GalScreen luminescence, 90 h | inhibition, % at 8.34 µM;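 active means mean inhibition above about 93%, with at least 55% of replicates each passing it, limit read from the data, passing the limit was not always enough; inconclusive means only one of those two conditions holds; inactive means neither condition holds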
KDM4C inh – inhibitors of human demethylase GASC-1 KDM4C; Q9H3R0; hit rate 0.15% among 96,000; AID 720574; inhibition, % at 12.5 µM; GST-KDM4C 2-372, H3K9me3 peptide, LANCE TR-FRET;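 active means mean replicate inhibition above about 25%, with at least 55% of replicates also reaching it, limit read from the data, passing the limit was not always enough; inconclusive means only one of those two conditions met; inactive means neither condition met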
Target sequence (Q9H3R0 2-372 limits assumed): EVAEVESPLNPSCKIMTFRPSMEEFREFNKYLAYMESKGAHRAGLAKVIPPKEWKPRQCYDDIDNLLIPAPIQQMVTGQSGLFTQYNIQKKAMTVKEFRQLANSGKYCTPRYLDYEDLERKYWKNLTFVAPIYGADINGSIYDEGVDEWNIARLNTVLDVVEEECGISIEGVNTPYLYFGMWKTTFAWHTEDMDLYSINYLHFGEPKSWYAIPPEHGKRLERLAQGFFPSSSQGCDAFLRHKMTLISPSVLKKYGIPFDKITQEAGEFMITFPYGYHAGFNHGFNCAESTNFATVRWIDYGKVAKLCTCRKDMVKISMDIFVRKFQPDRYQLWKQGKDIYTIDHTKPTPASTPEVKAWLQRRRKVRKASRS
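Material: N-terminal GST-fused human GASC-1 (KDM4C) fragment, residues 2-372. Input: 10 nM enzyme. Incubation: enzyme reaction 30 min, then detection 60 min, both room temperature. Doses: one test concentration per compound. Read-out basis: inhibition from TR-FRET ratio decrease. Detection: LANCE TR-FRET, excitation 340 nm, emissions 618 and 671 nm.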
T cruzi growth-2 – blocks T. cruzi growth in NIH3T3 host cells; inhibition, % at 8.35 µM; T. cruzi beta-gal in NIH3T3, GalScreen luminescence, 90 h; shares compounds with T cruzi growth-1; hit rate 72% among 5,600; AID 651739;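 active means mean replicate inhibition above about 95% and at least 55% of replicates individually reaching it, limit read from the data; inconclusive means only one of the two criteria is met; inactive means neither criterion is met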
T cruzi growth-3 – blocks T. cruzi growth in NIH3T3 host cells; shares compounds with T cruzi growth-1; T. cruzi beta-gal in NIH3T3, GalScreen luminescence, 90 h; inhibition, % at 2.09 µM; hit rate 21% among 5,600; AID 651740;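 active means mean inhibition above about 95%, with at least 55% of replicates also reaching it, limit read from the data; inconclusive means meets just one of the two conditions; inactive means meets neither condition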;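 further: plate controls were neutral control median for no effect and positive control median for full effect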
NIH3T3 tox – cytotoxicity in mouse NIH/3T3 fibroblasts | shares compounds with T cruzi growth-1 | NIH/3T3 viability, CellTiter-Glo ATP luminescence, 90 h | cytotoxicity (signal decrease), % at 8.35 µM | hit rate 14% among 5,600 | AID 651742;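 active means mean signal decrease across replicates above about 35% based on untreated-well scatter, with enough replicates individually passing, limit read from the data; inconclusive means no rule stated though some were filed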;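 further: 0% = median of neutral control wells and 100% = median of positive control wells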
NIH3T3 tox 2 – kills mouse NIH/3T3 fibroblasts; inhibition, % at 24.9 µM; shares compounds with T cruzi growth-1; NIH/3T3 viability, CellTiter-Glo ATP luminescence, 90 h; hit rate 56% among 5,600;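 active means mean loss of cell viability signal at or above a set limit, and enough replicates individually reaching it; inconclusive means meets only the mean limit or only the replicate share; inactive means meets neither condition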;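 further: 0% = median of neutral control wells and 100% = median of positive control wells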
* marks the source's active call; other numbers are inactive results; u = inconclusive; x = no result given.

SMILES	IDH1 mut inh	T cruzi growth-1	KDM4C inh	T cruzi growth-2	T cruzi growth-3	NIH3T3 tox	NIH3T3 tox 2
CC1C/C=C/C2C3OC3(C)C(C)C3C(Cc4ccccc4)NC(=O)C23OC(=O)O/C=C/C(C)(O)C1=O (centres undefined)	2.0	x	x	x	x	x	x
Cc1ccccc1-c1ccc([C@@H]2[C@H]3CN(C(=O)Cc4ccccn4)CCCCN3[C@H]2CO)cc1	x	98.7*	-1.4	67.6	27.1	-6.4	8.7
O=C(Cc1ccccc1)N1CCCCN2[C@H](CO)[C@H](c3ccc(-c4ccccc4)cc3)[C@@H]2C1	x	4.8	-1.7	x	x	x	x
O=C(Cc1cccnc1)N1CCCCN2[C@H](CO)[C@@H](c3ccc(/C=C/c4ccccc4)cc3)[C@H]2C1	x	105.1*	-0.8	108.7*	72.6	33.2	103.6*
O=C(Cc1ccccn1)N1CCCCN2[C@@H](CO)[C@@H](c3ccc(Br)cc3)[C@@H]2C1	x	33.4	0.3	x	x	x	x
COc1ccc(-c2ccc([C@@H]3[C@H](CO)N4CCCCN(C(=O)Cc5ccccc5)C[C@@H]34)cc2)cc1	x	98.7*	-1.8	104.3*	78.0	26.4	105.6*
COC(=O)CC1(CC(=O)OC)C(=O)N(C)C(=O)N(C)C1=O	1.3	x	x	x	x	x	x
COC1CC(O[C@H]2CC[C@@]3(C)C(CCC4C3CC[C@]3(C)C(C5=CC(=O)OC5)CCC43O)C2)OC(C)C1OC1OC(COC2OC(CO)C(O)C(O)C2O)C(O)C(O)C1O (some centres undefined)	0.2	x	x	x	x	x	x
O=C(Cc1ccccn1)N1CCCCN2[C@H](C1)[C@@H](c1ccc(-c3ccccc3F)cc1)[C@@H]2CO	x	3.1	-0.7	x	x	x	x
COc1ccc(-c2ccc([C@H]3[C@@H](CO)N4CCCCN(C(=O)Cc5ccccc5)C[C@@H]34)cc2)cc1	x	102.1*	0.0	106.8*	105.9*	18.7	u
COc1ccc(-c2ccc([C@H]3[C@H](CO)N4CCCCN(C(=O)Cc5ccccc5)C[C@@H]34)cc2)cc1	x	108.0*	-1.5	106.8*	80.8	10.8	105.6*
CC[C@H]1CN2CCc3cc(OC)c(OC)cc3[C@@H]2C[C@@H]1C[C@H]1NCCc2cc(O)c(OC)cc21	1.5	x	x	x	x	x	x
CNCC(O)c1ccc(O)c(OC)c1 (centres undefined)	-1.2	x	x	x	x	x	x
Cc1ccccc1-c1ccc([C@H]2[C@H]3CN(C(=O)Cc4ccccn4)CCCCN3[C@H]2CO)cc1	x	u	-0.9	51.2	-0.6	-17.1	8.3
O=C(Cc1ccncc1)N1CCCCN2[C@H](CO)[C@H](c3ccc(-c4ccncc4)cc3)[C@@H]2C1	x	101.6*	0.9	49.6	-24.8	-2.1	-10.3
O=C(Cn1cc(C(=O)c2ccccc2)c2ccccc21)NCC1CCCO1 (centres undefined)	0.0	x	x	x	x	x	x
O=C(Cc1ccccn1)N1CCCCN2[C@H](CO)[C@@H](c3ccc(-c4ccc(F)cc4)cc3)[C@H]2C1	x	57.6	-0.7	x	x	x	x
O=C(Cc1ccccc1)N1CCCCN2[C@@H](CO)[C@@H](c3ccc(-c4ccccc4)cc3)[C@@H]2C1	x	u	-1.5	104.0*	55.8	16.1	104.6*
Cc1cc(C(F)F)n2nc(C(=O)Nc3ccc(Cl)cc3C(=O)c3ccccc3)nc2n1	0.0	x	x	x	x	x	x
O=C1Nc2cc(Cl)c(Cl)cc2N2CCNCC12 (centres undefined)	1.5	x	x	x	x	x	x
O=C(Cc1cccnc1)N1CCCCN2[C@H](CO)[C@H](c3ccc(/C=C/c4ccccc4)cc3)[C@H]2C1	x	-215.0	0.2	x	x	x	x
O=C(Cc1ccncc1)N1CCCCN2[C@@H](CO)[C@@H](c3ccc(-c4ccncc4)cc3)[C@@H]2C1	x	85.3	-0.4	x	x	x	x
Cc1ccccc1-c1ccc([C@H]2[C@@H](CO)N3CCCCN(C(=O)Cc4ccccn4)C[C@@H]23)cc1	x	102.8*	0.8	96.5*	85.5	23.0	u
N#Cc1ccc(-c2ccc([C@@H]3[C@H]4CN(C(=O)Cc5ccccc5)CCCCN4[C@H]3CO)cc2)cc1	x	75.8	-1.4	x	x	x	x
CC(C)=CCCN1CCC(NC(=O)[C@](O)(c2ccccc2)C2CCCC2)CC1	-0.8	x	x	x	x	x	x
CN1Cc2c(ccc3c2OCO3)[C@@H]2[C@H]1c1cc3c(cc1C[C@@H]2O)OCO3	0.3	x	x	x	x	x	x
COC(=O)c1c(C)n(CCCOC(C)C)c2c1cc(O)c1ccccc12	10.2	x	x	x	x	x	x
